Published values collected from several papers.
Compare with care: the assays were run in different laboratories.
CTSS: Cathepsin S (CTSS, Homo sapiens, UniProt P25774)
MAOA: Amine oxidase [flavin-containing] A (MAOA, Homo sapiens, UniProt P21397)

SMILES	target	assay	setting	inhibition [%]
O=C(Nc1cccnn1)N1CCN([C@@H]2CCOc3cc(C(F)(F)F)ccc32)CC1	Angiotensin-converting enzyme 2 (ACE2, Homo sapiens, UniProt Q9BYF1)	enzyme activity, inhibitor	20 µM	3
CC(C)C[C@H](NC(=O)[C@H]1O[C@@H]1C(=O)O)C(=O)NCCCCN=C(N)N	CTSS	enzyme activity, inhibitor	50 nM	81
COc1cc(Nc2ncc(F)c(Nc3ccc4c(n3)NC(=O)C(C)(C)O4)n2)cc(OC)c1OC	Homeodomain-interacting protein kinase 3 (HIPK3, Homo sapiens, UniProt Q9H422)	binding, competition with immobilised ligand	10 µM	64
C#Cc1n[nH]c2c(-c3cn([C@@H](C)c4ccccc4)c(=O)[nH]c3=O)cc(F)cc12	Focal adhesion kinase 1 (PTK2, Homo sapiens, UniProt Q05397)	enzyme activity, inhibitor	0.1 µM	3.8
Cn1cc(-c2cc(F)cc(N3CCn4c(cc5c4CCCC5)C3=O)c2CO)cc(Nc2ccc(N3CCN(C4COC4)CC3)cn2)c1=O	Cyclin-dependent kinase 5, with p35 (CDK5, Homo sapiens, UniProt Q00535)	enzyme activity, inhibitor	0.1 µM	6
N=C(N)c1ccc2cc(OC(=O)c3ccc(N=C(N)N)cc3)ccc2c1	Ubiquitin carboxyl-terminal hydrolase 2 (USP2, Homo sapiens, UniProt O75604)	enzyme activity, inhibitor	10 µM	0
c1ccc(C(NCCNC(c2ccccc2)c2ccccc2)c2ccccc2)cc1	MAOA	cell-free assay, inhibitor	10 µM	11
CN(C)C(=O)COC(=O)Cc1ccc(OC(=O)c2ccc(NC(=N)N)cc2)cc1	CTSS	enzyme activity, inhibitor	10 µM	3
C#Cc1n[nH]c2c(-c3cn(C(C)c4ccccn4)c(=O)[nH]c3=O)cc(F)cc12 (centres unmarked)	High affinity nerve growth factor receptor (NTRK1, Homo sapiens, UniProt P04629)	enzyme activity, inhibitor	1 µM	13.1
CCN(CC)CCCC[C@H](NC(=O)[C@H](CC(C)C)NC(=O)[C@H](C)NC(=O)[C@H](Cc1ccccc1)NC(=O)c1ccc(C(C)(C)C)cc1)C(=O)N[C@@H](CO)C(=O)OC	Vasoactive intestinal polypeptide receptor 1 (VIPR1, Homo sapiens, UniProt P32241)	ligand displacement, radioligand	10 µM	-9
O=c1ccoc2ccc(OCCCCN3CCCCC3)cc12	MAOA	enzyme activity, inhibitor, fluorescence	10 µM	16
Clc1ccc2c(C3CCN(CCc4c[nH]c5ccccc45)CC3)c[nH]c2c1	Alpha-1A adrenergic receptor (ADRA1A, Homo sapiens, UniProt P35348)	ligand displacement, radioligand	10 µM	108
CCOC(=O)c1ccc(OC(=O)CCCCCNC(=N)N)cc1	CTSS	enzyme activity, inhibitor	10 µM	4
COCc1c(-c2cc3cc(C)cc(OC)c3s2)c2c(N)ncnn2c1CN1CCNC(=O)C1	MAOA	enzyme activity, inhibitor	10 µM	-3
Cc1ccc2nc(N3C(=O)C(O)=C(C(=O)OC(C)(C)C)C3c3ccc(-c4ccc(Cl)cc4)o3)sc2c1 (centres unmarked)	UDP-N-acetylglucosamine 1-carboxyvinyltransferase (murA, Escherichia coli K-12, UniProt P0A749)	enzyme activity, inhibitor	20 µM	88
C[C@@H]1CCCN1CCCCOc1ccc2occc(=O)c2c1	MAOA	enzyme activity, inhibitor, fluorescence	10 µM	7
Nc1ncnc2c1ncn2[C@@H]1O[C@H](CNS(=O)(=O)c2ccc3ccccc3c2)[C@@H](O)[C@H]1O	Protein arginine N-methyltransferase 3 (PRMT3, Homo sapiens, UniProt O60678)	enzyme activity, inhibitor	10 µM	-5
